Screening results (PubChem)
Only some compounds are listed: those with a hit (about 2.9% of all), similar ones and a draw of the others.
SIRT5 inh = sirtuin-5 (human) deacylase inhibition; Q9NXA8; Purified SirT5, succinyl-peptide AMC, trypsin-coupled fluorescence; inhibition, % at 15 µM; 330,000 compounds, 1.1% hits; AID 652115; in the data active = inhibition above about 15%; inconclusive = no clear call, values can overlap the other calls
Target sequence (Q9NXA8 whole entry, looked up): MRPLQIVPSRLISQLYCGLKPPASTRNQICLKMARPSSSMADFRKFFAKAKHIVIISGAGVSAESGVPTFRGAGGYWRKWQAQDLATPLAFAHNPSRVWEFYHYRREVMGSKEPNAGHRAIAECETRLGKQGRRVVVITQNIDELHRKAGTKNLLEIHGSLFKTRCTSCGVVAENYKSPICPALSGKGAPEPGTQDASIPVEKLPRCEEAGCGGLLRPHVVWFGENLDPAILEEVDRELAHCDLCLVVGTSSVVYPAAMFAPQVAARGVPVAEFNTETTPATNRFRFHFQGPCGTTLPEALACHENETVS
DENV2 CPE = inhibitors of DENV2 cytopathic effect | CPE inhibition, % at 9.99 µM | AID 651640 | DENV2-infected cells, cytopathic effect rescue, plate reader | 350,000 compounds, 1.7% hits; in the data active = CPE inhibition above about 20%, passing the limit was not always enough; inconclusive = no clear call, values can overlap the other calls; tested in BHK-21 cells;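 also: 0% = median of neutral control wells and 100% = median of positive control wells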
E-sel inducer = induces E-selectin expression in human endothelial cells. P16581. activation, % at 7.58 µM. HUVEC E-selectin immunofluorescence imaging; normalized: neutral wells 0, TNF-alpha wells 100. 260,000 compounds, 0.37% hits;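 active = mean E-selectin-positive cell signal at least 10% of the positive control, reached in at least 60% of replicates, without over 20% cell loss; inconclusive = no rule given, readout overlaps actives, possibly toxicity-flagged; inactive = the rest, including those meeting only one limit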
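Test system: HUVEC; input: 3,000 HUVEC/well; measured by: immunofluorescence imaging; read-out: % PE-positive cells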
* marks the source's active call; other numbers are inactive results; ? = inconclusive; / = no result shown; ! = not active in a repeat.

SMILES	SIRT5 inh	DENV2 CPE	E-sel inducer
CC(NC(=O)CCSCc1ccccc1F)c1ccccc1 (centres undefined)	-1	3	/
N#C[C@H]1[C@@H](c2ccccc2-c2ccccc2F)[C@H](CO)N1C(=O)C1CC1	0	26*	0
Cc1ccccc1NC(=O)/C(=C/c1cccs1)NC(=O)c1ccco1	2	27*	-2
CO[C@H]1CN(C)C(=O)c2ccc(NC(=O)C3CCCC3)cc2OC[C@H](C)N(C)C[C@@H]1C	0	52*	0
COC(=O)c1ccc(CN2CCCC(CNC(=O)Cc3ccc(OC)cc3)C2)cc1 (centres undefined)	0	0	/
C[C@H]1CN([C@@H](C)CO)C(=O)Cc2cc(NC(=O)Nc3ccc4c(c3)OCO4)ccc2O[C@@H]1CN(C)Cc1ccc(C(F)(F)F)cc1	3	6	/
CN(C)CC(=O)N[C@H]1C[C@@H]2O[C@H](CO)CC[C@@H]2O[C@@H]1CCc1ccc(C#Cc2ccccc2)cc1	/	-6	/
COc1ccc(S(=O)(=O)N2C[C@H](O)COC[C@@H]3O[C@H](CC(=O)NCc4ccc(Cl)c(Cl)c4)CC[C@H]32)cc1	4	3	0
COc1ccc(N2CCN(C(=O)Cc3csc(NC(=O)Nc4ccccc4OC)n3)CC2)cc1	3	4	0
NC(=O)c1cc(S(=O)(=O)N2CC=C(c3ccccc3)CC2)cs1	-1	19	/
Cc1c(C(=O)N2CC(C(=O)N3CCCCC3)Oc3ccccc32)oc2ccccc12 (centres undefined)	8	?	0
S=c1[nH]nc(-c2cccc3ccccc23)n1-c1cccnc1	/	-2	0
C[C@H](CO)N1C[C@H](C)[C@H](CN(C)C(=O)C2CCCCC2)Oc2cc(-c3ccc(F)cc3)ccc2S1(=O)=O	10	0	0
C[C@@H]1CN([C@@H](C)CO)C(=O)c2cc(C3=CCCCC3)cnc2O[C@@H]1CN(C)Cc1cccnc1	-1	20*	0
COc1ccc(S(=O)(=O)N(C)C[C@H]2OCCCC[C@H](C)Oc3ccc(NS(=O)(=O)c4ccc(C)cc4)cc3C(=O)N([C@@H](C)CO)C[C@@H]2C)cc1	22*	10	0
C=C(C)COC(=O)c1ccccc1C(=O)OCC1(C)CO1 (centres undefined)	0	-4	1
O=C(Cc1cccnc1)N1[C@@H](CO)[C@@H]2c3ccccc3NC[C@@H]21	-2	24*	0
Cc1ccc2cc(CN(Cc3ccc(F)cc3)Cc3nnnn3C3CCCC3)c(=O)[nH]c2c1	29*	1	/
N#C[C@H]1[C@H](c2ccc(C#Cc3ccc(F)cc3)cc2)[C@H](CO)N1C(=O)C1CC1	2	-5	0
COC(=O)[C@H](Cc1ccccc1)N(Cc1ccccc1)S(=O)(=O)N(Cc1ccccc1)[C@@H](Cc1ccccc1)C(=O)OC	-1	-7	0
N#CCCN1CCN(C(=S)c2ccc(-c3ccc(Cl)cc3)o2)CC1	1	/	/
C[C@H](CO)N1C[C@H](C)[C@@H](CN(C)CC2CCCCC2)Oc2ccc(NS(=O)(=O)c3cn(C)cn3)cc2CC1=O	3	-9	0
CC1CCN(C(=O)c2[nH]cnc2C(=O)NCc2ccc(CNC(=O)OC(C)(C)C)cc2)CC1	17*	-3	0
O=C(N[C@H](C(=O)N1CCC[C@H]1C(=O)NCCc1ccccc1Cl)C1CCCCC1)c1ccccc1	2	1	0
Cc1ccc2c(c1)N(CCCC(=O)NCc1ccc3c(c1)OCO3)C(=O)CO2	3	92*	0
SMILES	SIRT5 inh	DENV2 CPE	E-sel inducer
CC(C)(C)S(=O)N1Cc2cc(C(=O)N3CCOCC3)nc(-c3cccc(Br)c3)c2[C@H]1CCO (some centres undefined)	-1	-7	0
CSc1nc(-c2ccccc2)c(C#N)c(=O)[nH]1	-4	8	0
O=c1cc(-c2ccccc2Cl)oc2cccc(O)c12	2	7	0
C[C@@H]1CN([C@H](C)CO)S(=O)(=O)c2ccc(C#Cc3ccccc3)cc2O[C@@H]1CN(C)C(=O)CN(C)C	-10	40*!	1
O=C(NC1CCCC1)c1nc(-c2c(F)cccc2F)oc1-c1ccccc1	-1	22*	1
O=C(C(O)c1ccccc1)N1CCN(S(=O)(=O)c2ccc(F)c(F)c2)CC1 (centres undefined)	-7	-6	0
COc1ccc(NC(=O)Nc2ccc3c(c2)C(=O)N([C@@H](C)CO)C[C@H](C)[C@H](CN(C)Cc2ccc4c(c2)OCO4)OCCCC[C@@H](C)O3)cc1	4	-5	0
O=C(c1ccccn1)N1CC(=O)N2[C@H](C1)[C@@H](c1ccc(C#CC3CCCC3)cc1)[C@@H]2CO	1	-16	0
C[C@@H]1CN([C@@H](C)CO)C(=O)c2cc(NC(=O)NC3CCCCC3)ccc2O[C@@H](C)CCCCO[C@@H]1CN(C)C(=O)c1ccncc1	/	-8	0
OC(CSc1nc(-c2ccccc2)c(-c2ccccc2)o1)CC(O)c1ccccc1 (centres undefined)	-1	30*	/
N#Cc1ccc(CN2CCN(C(=O)CNC(=O)Cc3cccc4ccccc34)CC2)cc1	-6	2	0
Cc1c([N+](=O)[O-])cc(C(=O)Nc2ccc(NC(=O)c3ccco3)cc2)cc1[N+](=O)[O-]	19*	-5	/
O=S(=O)(c1ccccc1)N1CCCCN2[C@H](CO)[C@H](c3ccc(-c4cncnc4)cc3)[C@@H]2C1	1	33*	0
COc1cc(Nc2ccn3nccc3n2)cc(OC)c1OC	/	23*	0
Cc1c(Cl)cccc1NC(=S)NC1CCN(Cc2ccccc2)CC1	-8	/	/
COCCNC(=O)C1(C)CCCN(C(=O)c2ccccc2)C1 (centres undefined)	-5	33*	0
CC1(Oc2cccc(F)c2)CCN(Cc2csc3ccccc23)C1 (centres undefined)	/	?	0
COc1ccc(CN2C[C@@H](O)COC[C@H]3O[C@H](CC(=O)NCCN4CCCC4)CC[C@@H]32)cc1	21*	1	0
C[C@H]1CN([C@@H](C)CO)C(=O)c2cc(NS(=O)(=O)c3ccc(Cl)cc3)ccc2O[C@@H]1CN(C)Cc1ccc(C(=O)O)cc1	-2	-2	0
COC(=O)[C@@H]1[C@@H](CO)[C@@H]2Cn3c(ccc(-c4cccc(F)c4)c3=O)[C@@H]2N1C(C)=O	-13	?	-1
